Laboratory results published in ChEMBL document CHEMBL1938352, “Discovery of potent and liver-targeted stearoyl-CoA desaturase (SCD) inhibitors in a bispyrrolidine series” (Bioorg Med Chem Lett, 2012).

What was measured:
Acyl-CoA desaturase 1 [1] = molecular target: T1, Acyl-CoA desaturase 1 (Rattus norvegicus, UniProt P07308); test: Inhibition of SCD-1 activity in rat liver microsomes assessed as reduction in [1-14C] stearoyl CoA desaturation by scintillation counting; parameters: species or system Microsome
T1 sequence (P07308 whole entry): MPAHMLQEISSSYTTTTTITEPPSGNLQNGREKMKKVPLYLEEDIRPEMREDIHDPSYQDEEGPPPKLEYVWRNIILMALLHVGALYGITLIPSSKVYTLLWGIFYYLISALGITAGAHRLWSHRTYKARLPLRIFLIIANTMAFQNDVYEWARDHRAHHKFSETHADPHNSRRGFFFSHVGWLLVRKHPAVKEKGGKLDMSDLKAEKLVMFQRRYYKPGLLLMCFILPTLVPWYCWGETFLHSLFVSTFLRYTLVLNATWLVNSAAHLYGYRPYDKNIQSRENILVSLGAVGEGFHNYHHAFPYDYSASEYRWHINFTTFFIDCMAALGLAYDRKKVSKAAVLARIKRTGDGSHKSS
How it was run: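 The enzymatic assay used SCD-induced rat liver microsomes. IC50 values are the average of at least two independent titrations.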

Stearoyl-CoA desaturase = molecular target: T2, Stearoyl-CoA desaturase (Homo sapiens, UniProt O00767); test: Inhibition of SCD-1 activity in organic anion transporting polypeptides-deficient human HepG2 cells assessed as reduction in [1-14C] stearoyl CoA desaturation by scintillation counting; assay type: cell-based
T2 sequence (O00767 whole entry): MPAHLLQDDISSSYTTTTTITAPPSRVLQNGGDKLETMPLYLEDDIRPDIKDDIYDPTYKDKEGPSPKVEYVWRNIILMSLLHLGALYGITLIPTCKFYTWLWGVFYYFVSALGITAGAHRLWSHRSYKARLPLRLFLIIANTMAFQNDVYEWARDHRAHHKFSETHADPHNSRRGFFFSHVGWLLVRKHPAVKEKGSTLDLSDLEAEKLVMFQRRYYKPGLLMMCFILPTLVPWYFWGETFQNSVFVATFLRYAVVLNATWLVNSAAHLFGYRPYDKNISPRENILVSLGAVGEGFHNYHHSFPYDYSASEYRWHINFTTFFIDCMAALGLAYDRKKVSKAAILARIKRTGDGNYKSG
How it was run: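 The whole-cell assay used human hepatocellular carcinoma HepG2 cells, which lack active OATPs. IC50 values are the average of at least two independent titrations.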

Acyl-CoA desaturase 1 [2] = molecular target: T1, Acyl-CoA desaturase 1; test: Inhibition of SCD-1 activity in rat hepatocytes expressing organic anion transporting polypeptides assessed as reduction in [1-14C] stearoyl CoA desaturation by scintillation counting; assay type: cell-based, Hepatocyte
How it was run: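 The cellular assay used rat hepatocytes with functional OATPs to assess active transport. IC50 values are the average of at least two independent titrations.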

[3] = molecular target: T3, Acyl-CoA desaturase 1 (Rattus norvegicus) (UniProt P07308); test: Ratio of IC50 for SCD-1 activity in rat hepatocytes expressing organic anion transporting polypeptides to IC50 for SCD-1 activity in rat liver microsomes; settings: Hepatocyte, Microsome
T3 sequence (whole entry): T1 sequence (P07308 whole entry)
How it was run: (§1)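 The fold shift is the ratio of IC50 values between two assays: rat liver microsomal enzyme, HepG2 whole cell, and OATP-containing rat hepatocytes. Each IC50 is the average of at least two independent titrations.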

[4] = Drug level in liver of C57BL/6 mouse at 10 mg/kg, po measured 6 hrs post dosing; assay type: ADME, organism-based, C57BL6; parameters: dose 10 mg/kg, route oral; settings: read-out: Drug uptake
How it was run: (§2)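 Tissue distribution was measured in mice given 10 mg/kg PO, n = 2. Liver, plasma and Harderian gland drug concentrations were measured 6 h post dose. Liver/plasma and liver/Harderian ratios were taken from these concentrations.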

[5] = Oral bioavailability in C57BL/6 mouse at 10 mg/kg; assay type: ADME, organism-based, C57BL6; settings: in vivo
How it was run: (§3)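 C57BL6 mice were dosed orally at 10 mg/kg. Drug exposure was measured over 0–6 h to give AUC_0–6h, and oral bioavailability (F) was also determined.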

Acyl-CoA 6-desaturase = molecular target: T4, Acyl-CoA 6-desaturase (Homo sapiens, UniProt O95864); test: Inhibition of human delta-6 desaturase activity in human HepG2 cells using [1-14C]-stearic acid tracer; assay type: cell-based
T4 sequence (O95864 whole entry): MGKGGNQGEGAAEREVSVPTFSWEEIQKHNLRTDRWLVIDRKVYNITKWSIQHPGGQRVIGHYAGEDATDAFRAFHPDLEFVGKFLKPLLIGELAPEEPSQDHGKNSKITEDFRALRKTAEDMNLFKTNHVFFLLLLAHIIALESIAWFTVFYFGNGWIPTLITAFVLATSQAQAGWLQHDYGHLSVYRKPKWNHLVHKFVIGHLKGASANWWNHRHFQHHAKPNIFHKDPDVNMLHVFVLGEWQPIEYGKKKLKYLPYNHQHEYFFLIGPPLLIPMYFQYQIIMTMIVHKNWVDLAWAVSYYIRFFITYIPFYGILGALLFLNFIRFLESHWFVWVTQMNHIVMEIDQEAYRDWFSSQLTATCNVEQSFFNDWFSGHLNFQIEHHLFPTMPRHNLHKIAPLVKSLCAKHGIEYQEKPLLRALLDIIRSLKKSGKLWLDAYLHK

Mus musculus [6] = test: Antidiabetic activity in C57BL/6 mouse LPD model assessed as reduction in liver SCD activity at 14.8 uM liver concentration dosed at 10 mg/kg, po measured 3 hrs post dosing; assay type: functional; settings: C57BL6, 3 h
[7] = AUC (0 to 6 hrs) in C57BL/6 mouse at 10 mg/kg, po; assay type: ADME, organism-based, C57BL6; parameters: time < 6 hr, dose 10 mg/kg, route oral; settings: plasma; how it was run: as §3
[8] = molecular target: Acyl-CoA (8-3)-desaturase (Homo sapiens, UniProt O60427); test: Inhibition of human delta-5 desaturase activity in human HepG2 cells using [1-14C]-stearic acid tracer; assay type: cell-based
HepG2 = test: Ratio of IC50 for SCD-1 activity in organic anion transporting polypeptides-deficient human HepG2 cells to IC50 for SCD-1 activity in rat hepatocytes expressing organic anion transporting polypeptides; assay type: cell-based; how it was run: as §1
[9] = molecular target: T5, Stearoyl-CoA desaturase 5 (Homo sapiens, UniProt Q86SK9); test: Inhibition of human SCD-5
T5 sequence (Q86SK9 whole entry): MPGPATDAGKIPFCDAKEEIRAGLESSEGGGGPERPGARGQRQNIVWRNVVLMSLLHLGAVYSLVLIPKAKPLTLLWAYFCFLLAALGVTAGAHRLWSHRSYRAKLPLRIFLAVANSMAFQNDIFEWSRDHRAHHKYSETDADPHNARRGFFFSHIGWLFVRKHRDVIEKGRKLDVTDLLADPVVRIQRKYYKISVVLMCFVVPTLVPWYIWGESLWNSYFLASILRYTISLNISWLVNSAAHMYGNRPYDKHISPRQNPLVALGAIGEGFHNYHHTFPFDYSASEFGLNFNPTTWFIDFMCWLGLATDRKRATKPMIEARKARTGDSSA

Acyl-CoA desaturase 1 [10] = molecular target: T6, Acyl-CoA desaturase 1 (Mus musculus, UniProt P13516); test: Inhibition of mouse SCD-1
T6 sequence (P13516 whole entry): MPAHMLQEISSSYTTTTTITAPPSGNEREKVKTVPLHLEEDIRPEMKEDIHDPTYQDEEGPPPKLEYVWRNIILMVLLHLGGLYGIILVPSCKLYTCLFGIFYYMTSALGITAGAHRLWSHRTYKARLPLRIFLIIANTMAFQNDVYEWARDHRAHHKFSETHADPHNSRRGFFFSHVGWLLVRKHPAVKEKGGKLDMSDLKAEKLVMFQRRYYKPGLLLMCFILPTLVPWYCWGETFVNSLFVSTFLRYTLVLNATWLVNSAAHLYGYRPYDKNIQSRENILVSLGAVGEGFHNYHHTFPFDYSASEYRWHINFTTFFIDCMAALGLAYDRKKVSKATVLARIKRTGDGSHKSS

Mus musculus [11] = test: Antidiabetic activity in C57BL/6 mouse LPD model assessed as reduction in liver SCD activity at 7.7 uM liver concentration dosed at 2 mg/kg, po measured 3 hrs post dosing; assay type: functional; settings: C57BL6, 3 h
Mus musculus [12] = test: Ratio of drug uptake in liver to harderian gland of C57BL/6 mouse at 10 mg/kg, po measured 6 hrs post dosing; settings: in vivo
[13] = Drug level in harderian gland of C57BL/6 mouse at 10 mg/kg, po measured 6 hrs post dosing; assay type: ADME, organism-based, C57BL6; parameters: dose 10 mg/kg, route oral; settings: read-out: Drug uptake; how it was run: as §2
[14] = Drug level in plasma of C57BL/6 mouse at 10 mg/kg, po measured 6 hrs post dosing; assay type: ADME, organism-based, C57BL6; parameters: dose 10 mg/kg, route oral; settings: read-out: Drug uptake; how it was run: as §2
[15] = Ratio of drug uptake in liver to plasma of C57BL/6 mouse at 10 mg/kg, po measured 6 hrs post dosing; assay type: ADME, organism-based, C57BL6; parameters: dose 10 mg/kg, route oral; how it was run: as §2
Mus musculus [16] = test: Antidiabetic activity in C57BL/6 mouse LPD model assessed as reduction in liver SCD activity at 4.9 uM liver concentration dosed at 2 mg/kg, po measured 3 hrs post dosing; assay type: functional; settings: C57BL6, 3 h
Mus musculus [17] = test: Antidiabetic activity in C57BL/6 mouse LPD model assessed as reduction in liver SCD activity at 1.6 uM liver concentration dosed at 0.4 mg/kg, po measured 3 hrs post dosing; assay type: functional; settings: C57BL6, 3 h
Mus musculus [18] = test: Antidiabetic activity in po dosed C57BL/6 mouse LPD model assessed as reduction in liver SCD activity measured 3 hrs post dosing; settings: C57BL6, Liver

Acyl-CoA (8-3)-desaturase, sequence (O60427 whole entry): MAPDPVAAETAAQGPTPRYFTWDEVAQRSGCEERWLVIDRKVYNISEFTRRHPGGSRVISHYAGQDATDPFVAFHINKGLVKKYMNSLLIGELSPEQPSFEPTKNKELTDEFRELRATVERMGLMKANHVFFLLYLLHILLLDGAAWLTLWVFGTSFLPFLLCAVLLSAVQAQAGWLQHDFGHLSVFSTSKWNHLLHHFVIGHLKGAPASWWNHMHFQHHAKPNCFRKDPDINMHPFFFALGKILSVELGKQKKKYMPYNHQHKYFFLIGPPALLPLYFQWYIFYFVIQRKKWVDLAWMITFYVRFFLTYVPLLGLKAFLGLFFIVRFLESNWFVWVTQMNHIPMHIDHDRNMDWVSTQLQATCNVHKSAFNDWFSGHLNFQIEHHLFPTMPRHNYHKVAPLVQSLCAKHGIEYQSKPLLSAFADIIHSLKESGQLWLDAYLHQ

Row | Compound | IC50 (Acyl-CoA desaturase 1 [1]) [nM] | IC50 (Stearoyl-CoA desaturase) [nM] | IC50 (Acyl-CoA desaturase 1 [2]) [nM] | also measured
1 | O=C(O)Cn1nnc(-c2cnc(N3CC4(CCN(c5cc(F)ccc5Cl)CC4)C3)s2)n1 | 128 | > 100000 | 506 | –
2 | O=C(O)Cn1nnc(-c2nnc(N3CC4CN(c5cc(F)ccc5Cl)CC4C3)s2)n1 (stereo not drawn) | 59 | > 10000 | 300 | –
3 | O=C(O)Cn1nnc(-c2cnc(N3CCN(c4cc(F)ccc4Cl)CC3)s2)n1 | 28 | 4200 | 134 | concentration at 6 h [4]: 9300 nM; bioavailability [5]: 15%; inhibition in vivo at 2 mg/kg (Mus musculus [11]): 61%; AUC(0-t) at 6 h [7]: 0.7 µM·h; Ratio (Mus musculus [12]): 180; concentration at 6 h [13]: 50 nM; concentration at 6 h [14]: 220 nM; Kp at 6 h [15]: 40; IC50 (Acyl-CoA desaturase 1 [10]): 21 nM
4 | O=C(O)Cn1nnc(-c2cnc(N3CC4(C3)CN(c3cc(F)ccc3Cl)C4)s2)n1 | 43 | 50900 | 103 | –
5 | O=C(O)Cn1nnc(-c2cc(N3CCC(Oc4cc(F)ccc4Br)CC3)no2)n1 [MK-8245] | – | – | – | inhibition in vivo at 2 mg/kg (Mus musculus [16]): 89%; inhibition in vivo at 0.4 mg/kg (Mus musculus [17]): 49%; ED50 (Mus musculus [18]): 1 mg/kg; concentration at 6 h [14]: 30 nM; Kp at 6 h [15]: 90

Second part, led by results:

Row | IC50 (Acyl-CoA desaturase 1 [1]) [nM] | IC50 (Stearoyl-CoA desaturase) [nM] | IC50 (Acyl-CoA desaturase 1 [2]) [nM] | Compound | also measured
6 | 34 | 15400 | 233 | O=C(O)Cn1nnc(-c2cnc(N3CC4CN(c5cc(F)ccc5Cl)CC4C3)s2)n1 (stereo not drawn) | –
7 | 24 | 9900 | 198 | O=C(O)Cn1nnc(-c2cc(N3CC4CN(c5cc(F)ccc5Cl)CC4C3)no2)n1 (stereo not drawn) | Ratio IC50 [3]: 8; concentration at 6 h [4]: 2700 nM; bioavailability [5]: 24%; IC50 (Acyl-CoA 6-desaturase): > 80000 nM; inhibition in vivo at 10 mg/kg (Mus musculus [6]): 72%; AUC(0-t) at 6 h [7]: 2.1 µM·h; IC50 [8]: > 80000 nM; Ratio IC50 (HepG2): 50; IC50 [9]: 242 nM; IC50 (Acyl-CoA desaturase 1 [10]): 18 nM
8 | 29 | 9140 | 176 | O=C(O)Cn1nnc(-c2cnc(N3C[C@@H]4C[C@H]3CN4c3cc(F)ccc3Cl)s2)n1 | –
9 | 36 | > 100000 | 438 | O=C(O)Cn1nnc(-c2cnc(N3CCC4(CC3)CN(c3cc(F)ccc3Cl)C4)s2)n1 | –
